# Measurements pooled from the literature.
# Target: Serine/threonine-protein kinase N1 (PKN1, Homo sapiens, UniProt Q16512)
read-out,technique,tested at,remaining binding [%],Structure (SMILES)
cell-free assay,competition with immobilised ligand,0.1 µM,96.7,Cc1cc(C)c(-n2ccn3nc(-c4cccnc4)cc23)cc1NC(=O)c1cc(C#N)cc(S(F)(F)(F)(F)F)c1
binding,,1 µM,99,Cc1cnn2ncc(-c3ccnc(N(C)C)n3)c2c1
binding,competition with immobilised ligand,10 µM,64,c1cncc(-c2cccc(Nc3nccc(NC4CCCCC4)n3)c2)c1
cell-free assay,competition with immobilised ligand,1 µM,100,C[C@H](c1ccc(F)cc1)N(Cc1cccc(C(=O)O)c1)C(=O)c1cnc2ccccc2c1
cell-free assay,competition with immobilised ligand,5 µM,67,FC(F)(F)Oc1cccc(-c2cnc3ccc(-c4ccncc4)nn23)c1
binding,,1 µM,100,CC1CCCN1c1nccc(-c2cnn3ncccc23)n1 (stereo not shown)
binding,competition with immobilised ligand,1 µM,100,Cc1nc(N2CC[C@@H](O)C2)ncc1-c1cc(C(F)(F)F)cc2[nH]ncc12
cell-free assay,competition with immobilised ligand,5 µM,100,COc1ncc2cc3ccccc3nc2c1C#N
binding,competition with immobilised ligand,1 µM,100,CCN1CCN(Cc2ccc(C(=O)Nc3ccc(C)c(Oc4ccc5c(c4)CC(=O)N5)c3)cc2C(F)(F)F)CC1
binding,,1 µM,86,N[C@H]1CCN(c2nccc(-c3cnn4ncccc34)n2)C1
binding,competition with immobilised ligand,1 µM,82,COc1cnc(Nc2cccc(S(N)(=O)=O)c2)nc1N1CCN(c2ccccc2)CC1
binding,competition with immobilised ligand,1 µM,3.4,O=C(c1ccc(Nc2ncc(Cl)c(-c3cc4ccccc4s3)n2)cc1)N1CCC(N2CCCC2)CC1
binding,,1 µM,98,CN(C)c1nccc(-c2cnn3ncccc23)n1
binding,competition with immobilised ligand,1 µM,37,O=C(NCCCN1CCOCC1)c1ccc(Nc2nccc(-c3cc4ccccc4s3)n2)cc1
cell-free assay,competition with immobilised ligand,1 µM,95,O=C(Nc1cnc(Oc2ccc(F)cc2)nc1)N1CCc2ncccc2[C@@H]1c1ccc(F)cc1
binding,competition with immobilised ligand,1 µM,100,O=C(Nc1c[nH]nc1C(=O)NC1CCNCC1)c1cc(F)cc(F)c1
cell-free assay,competition with immobilised ligand,1 µM,100,O=C1CCc2cc(Nc3cc(OC4CCOCC4)c([N+](=O)[O-])cc3Cl)ccc2N1
binding,competition with immobilised ligand,1 µM,1.2,Cc1cnc(Nc2ccc(C(=O)N3CCC(N4CCCC4)CC3)cc2)nc1-c1cc2ccccc2s1
cell-free assay,competition with immobilised ligand,1 µM,100,O=C(NS(=O)(=O)c1ccc(NCC2CCOCC2)c([N+](=O)[O-])c1)c1ccc(N2CCN(Cc3ccc(C(F)(F)F)cc3-c3ccc(Cl)cc3)CC2)cc1Oc1cnc2[nH]ccc2c1
binding,,1 µM,87,c1cnn2ncc(-c3ccnc(N4CCC45COC5)n3)c2c1
cell-free assay,competition with immobilised ligand,1 µM,96,COc1ccc2c(c1)O[C@@H](c1ccc(OC)c(OC)c1)C[C@H]2NC(=O)C1(c2ccc3c(c2)OC(F)(F)O3)CC1
binding,,1 µM,100,CN(C)c1ncc(F)c(-c2cnn3ncccc23)n1
